The values below come from ChEMBL document CHEMBL1131251, “Inhibition of in vitro and in vivo HIV replication by a distamycin analogue that interferes with chemokine receptor function: a candidate for chemotherapeutic and microbicidal application” (J Med Chem, 1998).

The structures appear in SMILES notation.

Conditions in all cases: HEK293; concentration not given here
Assay [1] concerns the target C-C chemokine receptor type 5 (Homo sapiens) (UniProt P51681). Put plainly: The compound was tested for inhibition of Chemokine (RANTES) binding against C-C chemokine receptor type 5 transfected in HEK 293 cells. The class given is cell-based. Summed up: (§1)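 CCR5 stably transfected HEK-293 cells at 1 × 10^6 cells/mL in RPMI 1640, 1% BSA, 5 mM HEPES pH 8.0. Constant radiolabeled chemokine (0.2 ng/assay) plus competitor at a single 200 μM concentration. Rotated 45 min at room temperature, spun through a 10% sucrose/PBS cushion, and cell-bound radioactivity gamma-counted. Inhibition measured against a drug-free control; triplicate, n ≥ 2.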

The subject of assay [2] is CXCR2 (Homo sapiens). Put plainly: The compound was tested for inhibition of Chemokine r (IL-8) binding against CXCR2 transfected in HEK 293 cells.
Assay [3] concerns the target C-C chemokine receptor type 5 (Homo sapiens) (UniProt P51681). Put plainly: The compound was tested for inhibition of Chemokine (MIP-1Alpha) binding against C-C chemokine receptor type 5 transfected in HEK 293 cells. The class given is cell-based. Summed up:
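Competition binding in HEK-293 cells transfected with the named receptor, at 1 × 10^6 cells/mL in RPMI 1640 with 1% BSA and 5 mM HEPES pH 8.0. Cells were mixed with 0.2 ng/assay radiolabeled chemokine plus test compound at a single concentration of 200 μM, rotated 45 min at room temperature, then spun through a 10% sucrose/PBS cushion. Cell-bound radioactivity was gamma-counted; triplicates, n ≥ 2; t-test against a drug-free control.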

Assay [4] has the same target. Put plainly: The compound was tested for inhibition of Chemokine (MIP-1Beta) binding against C-C chemokine receptor type 5 transfected in HEK 293 cells. In kind it is cell-based. Summed up:
as §1

Assay [5] deals with CXCR2 (Homo sapiens). Put plainly: The compound was tested for inhibition of Chemokine (IL-8) binding against CXCR2 transfected in HEK 293 cells.

C-C chemokine receptor type 5 (Homo sapiens), sequence (P51681 whole entry, looked up): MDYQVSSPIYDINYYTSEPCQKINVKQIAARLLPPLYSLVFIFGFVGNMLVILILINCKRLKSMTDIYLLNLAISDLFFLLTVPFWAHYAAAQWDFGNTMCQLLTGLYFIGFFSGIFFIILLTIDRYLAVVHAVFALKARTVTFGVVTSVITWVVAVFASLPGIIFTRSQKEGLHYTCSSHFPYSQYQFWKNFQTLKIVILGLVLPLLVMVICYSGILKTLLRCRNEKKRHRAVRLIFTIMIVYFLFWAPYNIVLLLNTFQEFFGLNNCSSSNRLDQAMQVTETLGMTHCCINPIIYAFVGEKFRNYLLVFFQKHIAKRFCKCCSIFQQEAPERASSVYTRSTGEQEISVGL

As a reminder, the inhibition is the drop in the measured response relative to a control, in per cent. Take `Cn1cc(N)cc1C(=O)Nc1ccc(S(=O)(=O)O)c2cc(S(=O)(=O)O)ccc12`: the inhibition is -1% in assay [1], 0.3% with CXCR2 (Homo sapiens) [2], 9.5% in assay [3] and 6.6% in assay [4].
In the case of `Cn1cc(NC(=O)c2cc(NC(=O)Nc3c[nH]c(C(=O)Nc4cc(C(=O)Nc5ccc(S(=O)(=O)O)c6cccc(S(=O)(=O)O)c56)n(C)c4)c3)c[nH]2)cc1C(=O)Nc1ccc(S(=O)(=O)O)c2cccc(S(=O)(=O)O)c12`, the inhibition in assay [1] was -3.1%; in assay [3], 6.5%; in the assay on CXCR2 (Homo sapiens) [5] it was 5.4%.
